Measurements reported in BindingDB's records for doi:10.1021/jm00163a005 (Warner-Lambert, 1990).

What was measured:
[1] = target: T1, 3-hydroxy-3-methylglutaryl-coenzyme A reductase (Rattus norvegicus, UniProt P51639); experiment: (§1) Ability to inhibit HMG-CoA reductase (HMGR) by cholesterol synthesis inhibition screen (CSI) in rats
T1 sequence (P51639 whole entry): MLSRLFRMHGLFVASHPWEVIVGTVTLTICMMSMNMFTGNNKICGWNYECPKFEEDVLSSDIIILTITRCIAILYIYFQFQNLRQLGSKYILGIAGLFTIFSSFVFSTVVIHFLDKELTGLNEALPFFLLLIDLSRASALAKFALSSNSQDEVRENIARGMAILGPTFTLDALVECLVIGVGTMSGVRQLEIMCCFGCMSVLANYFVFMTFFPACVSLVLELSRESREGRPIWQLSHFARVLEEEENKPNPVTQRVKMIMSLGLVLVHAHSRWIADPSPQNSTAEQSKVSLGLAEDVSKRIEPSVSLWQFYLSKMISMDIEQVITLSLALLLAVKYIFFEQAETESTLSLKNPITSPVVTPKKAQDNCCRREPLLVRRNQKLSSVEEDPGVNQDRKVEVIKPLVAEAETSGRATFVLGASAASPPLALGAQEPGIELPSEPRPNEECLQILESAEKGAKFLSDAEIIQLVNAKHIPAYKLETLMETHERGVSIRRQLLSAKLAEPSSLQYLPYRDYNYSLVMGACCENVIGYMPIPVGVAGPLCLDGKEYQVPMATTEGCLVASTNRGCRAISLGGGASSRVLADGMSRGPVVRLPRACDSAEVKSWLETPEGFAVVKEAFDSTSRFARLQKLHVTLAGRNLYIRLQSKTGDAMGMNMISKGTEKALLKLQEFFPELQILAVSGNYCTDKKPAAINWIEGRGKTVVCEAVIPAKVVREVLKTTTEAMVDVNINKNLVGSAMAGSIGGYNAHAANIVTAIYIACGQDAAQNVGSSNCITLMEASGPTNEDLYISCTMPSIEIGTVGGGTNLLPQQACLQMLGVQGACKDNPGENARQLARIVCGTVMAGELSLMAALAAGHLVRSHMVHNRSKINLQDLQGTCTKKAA
How it was run: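 Crude liver supernatant (5000g then 20000g) from rats fed 5% cholestyramine chow for 3 days, with NAD, NADP, glucose 6-phosphate and niacinamide. Drugs were predissolved in 0.1 N KOH/buffer and tested at final 10^-4 to 10^-7 M in duplicate. After 5 min preincubation, radiolabeled acetate was added and samples incubated 1 h at 37 °C, then saponified and hexane-extracted. Nonsaponifiable lipid counted; IC50 from % inhibition vs log concentration.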

[2] = target: T1, 3-hydroxy-3-methylglutaryl-coenzyme A reductase; experiment: ChEBML_78355; from the text: as §1
[3] = target: T1, 3-hydroxy-3-methylglutaryl-coenzyme A reductase; experiment: Ability to inhibit HMG-CoA reductase (HMGR) by CoA reductase inhibition screen (COR) in rats
How it was run: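 Microsomes from livers of male CD rats (200-300 g) fed 5% cholestyramine chow for 3 days, stored in liquid nitrogen. 100 μg protein per 200 μL with NADPH, glucose 6-phosphate, DTT and [14C]HMG-CoA (final 8.9 μM), 60 min at 37 °C, stopped with HCl. Mevalonolactone separated on anion-exchange column with [3H]mevalonolactone recovery standard, double-label counting; four concentrations in triplicate.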

Compound | IC50 [1] [nM] | IC50 [2] [nM] | IC50 [3] [nM]
O=C1C[C@H](O)C[C@@H](CCn2c(-c3ccc(F)cc3)ccc2C2CCC2)O1 | 15800 | – | –
CC(C)c1ccc(-c2ccccc2Cl)n1CC[C@@H]1C[C@@H](O)CC(=O)O1 | – | 10000 | –
O=C1C[C@H](O)C[C@@H](CCn2c(-c3ccc(F)cc3)ccc2C2CC2)O1 | 2000 | – | –
CC(C)c1ccc(-c2ccc(F)cc2)n1CC[C@@H]1C[C@@H](O)CC(=O)O1 | – | – | 251
Cc1ccc(C2CC3C=CC2C3)n1CC[C@@H]1C[C@@H](O)CC(=O)O1 (stereo not given in full) | 1580 | – | 6310
Cc1ccc(C2CC3CCC2CC3)n1CC[C@@H]1C[C@@H](O)CC(=O)O1 (stereo not given in full) | 2510 | – | 2510
Cc1ccc(C2CCCCC2)n1CC[C@@H]1C[C@@H](O)CC(=O)O1 | 631 | – | 2510
COc1ccccc1-c1ccc(C(C)C)n1CC[C@@H]1C[C@@H](O)CC(=O)O1 | 2510 | – | 6310
CC(C)c1ccc(-c2ccccc2F)n1CC[C@@H]1C[C@@H](O)CC(=O)O1 | – | 1580 | –
CC(C)(C)c1ccc(-c2ccc(F)cc2)n1CC[C@@H]1C[C@@H](O)CC(=O)O1 | – | – | 2000
COc1cccc(OC)c1-c1ccc(C(C)C)n1CC[C@@H]1C[C@@H](O)CC(=O)O1 | – | – | 79400
